As a reminder, the LC50 is the concentration lethal to half of the exposed cells or organisms. Read a low LC50 as a more lethal substance. For orientation: IC50 means the point on the concentration scale where inhibition reaches its midpoint.

This note sets out measurements from ChEMBL document CHEMBL1137673, “Improved synthesis of seven aromatic Baylis-Hillman adducts (BHA): evaluation against Artemia salina Leach. and Leishmania chagasi” (Eur J Med Chem, 2009).

The subject of series [1] is Artemia salina (organism). As to the kind of experiment: Toxicity in Artemia salina after 24 hrs. Type of series: organism-based. As to conditions: in vivo. The procedure, abridged:
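Brine shrimp nauplii hatched in filtered sea water over 48 h (lamp drawing hatched shrimps through a partitioned tank), exposed to compound in DMSO/sea water in tubes for 24 h under light. Dead and surviving shrimps counted; LC50 from concentration versus lethality percentage on a probit scale. Sea water plus DMSO served as control.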

Series [2] relates to Leishmania chagasi. As to the kind of experiment: Antileishmanial activity against promastigote form of Leishmania chagasi MCAN/BR/99/JP15 after 72 hrs. It is filed as functional, organism-based, MCAN/BR/99/JP. In a few lines:
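Log-phase promastigotes at 1 × 10^6 parasites/mL were grown at 26 °C in Schneider's Drosophila medium with 20% FBS, with or without a range of adduct concentrations, for 72 h. Glucantime served as the reference drug. Parasites were fixed in isotonic citric acid/NaCl/formalin solution, and growth was counted by light microscopy in a Neubauer chamber. Three independent experiments were run in triplicate.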

Series [3] has as its system Leishmania amazonensis. As to the kind of experiment: Antileishmanial activity against Leishmania amazonensis. It is filed as functional, organism-based.
Where [4] appears, read: Leishmania chagasi, MCAN/BR/99/JP, 72 h, read-out: IC50.

In the case of `C=C(C#N)C(O)c1ccc(Br)cc1` (stereo unspecified), the LC50 at 24 h in series [1] was determined as 130 µM. Moreover, in series [2] (setting [4]), the IC50 was 25.2 µM.
Taken in the same sequence, the figures for `C=C(C#N)C(O)c1ccncc1` (stereo unspecified) were 443 µM and 30.1 µM.
Taken in the same sequence, the figures for `C=C(C#N)C(O)c1cccnc1` (stereo unspecified) were 555 µM and 36.9 µM.
On the same counts, the results for `C=C(C#N)C(O)c1ccccc1[N+](=O)[O-]` (stereo unspecified) are 430 µM and 38.8 µM.
For the compound `C=C(C#N)C(O)c1cccc([N+](=O)[O-])c1` (stereo unspecified), the LC50 at 24 h in series [1] was found to be 471 µM. Besides, the IC50 in series [2] (setting [4]) amounted to 34.6 µM.
With MEGLUMINE ANTIMONATE, the IC50 in series [2] worked out at 1620.3 µg/mL.
`C=C(C#N)C(O)c1ccc([N+](=O)[O-])cc1` (stereo unspecified) had an LC50 at 24 h in series [1] of 180 µM. Further, the IC50 came to 37.4 µM in series [2] (setting [4]) and 7.9 µM in series [3].
`C=C(C#N)C(O)c1ccccn1` (stereo unspecified) came in with an LC50 at 24 h in series [1] of 545 µM. In addition, in series [2] (setting [4]), the IC50 worked out at 32 µM.
